Experimental data pooled from the literature.
Protocols differ between the studies behind these lines.
Target: Cyclin-dependent kinase 3 (CDK3, Homo sapiens, UniProt Q00526)

Compound | observed | method | tested at | remaining binding
CCCOc1ccc([C@H]2[C@H](C(=O)O)[C@@H](c3ccc4c(c3)OCO4)CN2CC(=O)Nc2c(CC)cccc2CC)cc1 | cell-free assay | competition with immobilised ligand | 1 µM | 95%
c1cnn2ncc(-c3ccnc(N4CCC45COC5)n3)c2c1 | binding |  | 1 µM | 74%
C[C@@H](c1cccc(C#N)c1)n1cc(Cl)cc(C(N)=O)c1=N | cell-free assay | competition with immobilised ligand | 1 µM | 100%
O=C(c1ccc(Nc2ncc(Cl)c(-c3cc4ccccc4s3)n2)cc1)N1CCC(N2CCCC2)CC1 | binding | competition with immobilised ligand | 1 µM | 48%
Cc1c(NC(=O)c2cc(C(N)=O)nc3cc(F)ccc23)c(C(F)(F)F)nn1Cc1ccc(C#N)cc1 | cell-free assay | competition with immobilised ligand | 1 µM | 95%
C[C@@H]1CN(c2ccc3ncc(-c4ccc5[nH]nc(C6CC6)c5c4)n3n2)C[C@H](C)O1 | binding | competition with immobilised ligand | 0.5 µM | 90%
O=C(c1ccc(Nc2nccc(-c3cc4ccccc4s3)n2)cc1)N1CCC(N2CCCC2)CC1 | binding | competition with immobilised ligand | 1 µM | 98%
CN(C)c1nccc(-c2cnc3ncccn23)n1 | binding |  | 1 µM | 79%
O=C(NCCCN1CCOCC1)c1ccc(Nc2ncc(Cl)c(-c3ccc(Cl)s3)n2)cc1 | binding | competition with immobilised ligand | 1 µM | 44%
CNC(=O)[C@@H]1CC[C@@H](n2c(-c3ccc4cnccc4c3)nc3ccc(C(=O)NCc4cccc(C(N)=O)c4)cc32)C1 | binding | competition with immobilised ligand | 1 µM | 89%
CS(=O)(=O)c1cc(C2(NC(=O)c3cncc4c3cnn4-c3ccc(F)cc3)CC2)ccn1 | cell-free assay | competition with immobilised ligand | 1 µM | 81%
CN(CCCC(F)(F)F)c1nccc(-c2cnn3ncccc23)n1 | binding |  | 1 µM | 100%
O=C(NCC1CCOCC1)c1n[nH]cc1NC(=O)c1c(F)cccc1F | binding | competition with immobilised ligand | 1 µM | 75%
CC(=O)N1CCC(c2ccc(C(=O)NC3=NCCN3)cc2C(F)(F)F)CC1 | cell-free assay | competition with immobilised ligand | 1 µM | 100%
Cc1cnn2ncc(-c3ccnc(N(C)C)n3)c2c1 | binding |  | 1 µM | 86%
COc1cnc(Nc2cccc(S(N)(=O)=O)c2)nc1N1CCN(c2ccccc2)CC1 | binding | competition with immobilised ligand | 1 µM | 100%
COc1ncc2cc3ccccc3nc2c1C#N | cell-free assay | competition with immobilised ligand | 5 µM | 100%
N[C@@H]1CCN(c2nccc(-c3cnn4ncccc34)n2)C1 | binding |  | 1 µM | 100%
N#Cc1ccc(Nc2ccc3[nH]c(=O)[nH]c3c2)c(Cl)c1 | cell-free assay | competition with immobilised ligand | 1 µM | 100%
CN(C)c1nccc(-c2cnn3ncccc23)n1 | binding |  | 1 µM | 78%
c1cncc(-c2cccc(Nc3nccc(NC4CCCCC4)n3)c2)c1 | binding | competition with immobilised ligand | 10 µM | 76%
